The target in data set [1] is CDC7/DBF4 (Cell division cycle 7-related protein kinase/Activator of S phase kinase) (Homo sapiens, UniProt O00311). The data set is described as follows: Inhibition of recombinant human Cdc7 (1 to 574 residues)/human N-terminal GST-tagged ASK (1 to 674 residues) expressed in baculovirus expression system using FITC-labeled MCM2 peptide as substrate measured after 5 hrs in presence of 5 uM ATP. The method in brief:
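Cdc7 enzymatic assay with 5 µM ATP. IC50 values are the mean of duplicate measurements.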

A short description of data set [2]: Stability in human liver microsomes assessed as compound remaining at 1 uM in presence of NADPH after 30 mins by LC-MS/MS analysis. The class given is ADME, microsome. The following applies: read-out: Stability. In short, it runs like this: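 Human liver microsomes are incubated with compound for 30 min. The read-out is the percentage of parent compound remaining.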
(Liver microsomes are a subcellular fraction often used to study metabolism.)

A short description of data set [3]: Stability of the compound under basic condition. The class given is physicochemical.
Data set [4] has as its target CDC7/DBF4 (Cell division cycle 7-related protein kinase/Activator of S phase kinase) (Homo sapiens) (UniProt Q9UBU7+O00311). Nature of the data set: Ratio of IC50 for recombinant human Cdc7 (1 to 574 residues)/human N-terminal GST-tagged ASK (1 to 674 residues) expressed in baculovirus expression system in presence of […] to IC50 for recombinant human Cdc7 (1 to 574 residues)/human N-terminal GST-tagged ASK (1 to 674 residues) expressed in baculovirus expression system in presence of 5 uM ATP.

The nature of data set [5]: Stability of the compound in 50% KOH. It is filed as physicochemical.
The species named for another data set is Mus musculus. The data set is described as follows: Stability in mouse liver microsomes assessed as compound remaining at 1 uM in presence of NADPH after 30 mins by LC-MS/MS analysis.

Consider 11 molecules from ChEMBL document CHEMBL4011589, “Discovery of novel furanone derivatives as potent Cdc7 kinase inhibitors” (Eur J Med Chem, 2017).

As a reminder, the IC50 is the concentration that inhibits the measured activity by half.

`NC(=O)C1=C(Nc2ccccc2)O/C(=C\c2c[nH]c3ncccc23)C1=O`: in data set [1], the half-maximal inhibitory concentration (IC50) was above 10 µM.
Take `CCOC(=O)C1=C(Nc2ccccc2)O/C(=C\c2c[nH]c3ncccc23)C1=O`: the IC50 in data set [1] is 0.0033 to 0.0038 µM. For the same molecule, the remaining at 0.5 h, 1 µM came to 23% in data set [2] and 7.9% in the data set filed under Mus musculus. Also, the Stability entry is recorded as “Stable” in data set [3] and “Unstable” in data set [5]. For the same molecule, in data set [4], the Ratio IC50 was 21.
For `CCOC(=O)C1=C(Nc2ccccc2)O/C(=C\c2ccc(O)c(C)c2)C1=O`, the IC50 in data set [1] was determined as 1.2 µM.
Turning to `CCOC(=O)C1=C(Nc2ccccc2)S/C(=C\c2c[nH]c3ncccc23)C1=O`, the IC50 in data set [1] was above 10 µM.
With `CCOC(=O)C1=C(Nc2ccc(F)cc2)O/C(=C\c2c[nH]c3ncccc23)C1=O`, the IC50 in data set [1] stood at 0.0043 µM. Further, the remaining at 0.5 h, 1 µM in data set [2] was 52%.
Consider `O=C(O)C1=C(Nc2ccccc2)O/C(=C\c2c[nH]c3ncccc23)C1=O`, for which the IC50 in data set [1] stood at 0.0099 µM.
On the same count and under the same terms, in the case of `O=C1C(C(=O)N2CCCCC2)=C(Nc2ccccc2)O/C1=C\c1c[nH]c2ncccc12` it was 0.89 µM; in that of `CCOC(=O)C1=C(Nc2ccccc2)O/C(=C\c2c[nH]c3ncc(Cl)cc23)C1=O`, 0.044 µM.
The same measure, in the same setting: in the case of `CCOC(=O)C1=C(Nc2ccccc2)O/C(=C\c2ccc3c(c2)OCO3)C1=O` it was 3.2 µM.
Regarding `CCOC(=O)C1=C(Nc2ccc(OC)cc2)O/C(=C\c2c[nH]c3ncccc23)C1=O`, the IC50 in data set [1] is 0.0049 µM. Further, the remaining at 0.5 h, 1 µM in data set [2] was determined as 33%.
Turning to `CCNC(=O)C1=C(Nc2ccccc2)O/C(=C\c2c[nH]c3ncccc23)C1=O`, in data set [1], the IC50 stood at 1.6 µM.
